Experimental findings from ChEMBL document CHEMBL3244269, “Synthesis of carboxyarylindoles and benzofurans as nonsteroidal antiinflammatory agents” (J Med Chem, 1977) are described below.

Data set [1] has as its system Rattus norvegicus. The data set is described as follows: Toxicity in carrageenan-induced Wistar rat assessed as increase in paw edema at 200 mg/kg, po administered 30 mins prior challenge measured after 3 hrs relative to placebo-control. Format: organism-based. On the set-up: dose 200 mg/kg, route oral. As to conditions: in vivo. In outline: (§1)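 Fasted male Wistar rats, eight per group, dosed orally with 200 mg/kg as a saline-Tween 80 suspension (10 mL/kg), or placebo. After 30 min, 0.1 cm³ of 1% carrageenan in distilled water was injected into the left hind paw plantar surface. Paw volume was read by mercury displacement then and 3 h later. Mean volume increase was compared with placebo as percent inhibition.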

For data set [2], the system named is Rattus norvegicus. The data set is described as follows: Antiinflammatory activity in Wistar rat assessed as inhibition of carrageenan-induced paw edema at 200 mg/kg, po administered 30 mins prior challenge measured after 3 hrs relative to placebo-control. The format is functional. In outline: as §1

On to `COC(=O)c1cc(-c2cc3c(n2-c2ccccc2)CCc2ccccc2-3)ccc1O`, for which the Activity result in data set [1] is “Toxic”. Also, in data set [2], the inhibition in vivo at 200 mg/kg is 21.7%.

Turning to `O=C(O)c1cc(-c2cc3c(n2-c2ccccc2)CCc2ccccc2-3)ccc1O`, the inhibition in vivo at 200 mg/kg in data set [2] worked out at 37.5%.

`O=C(O)c1cc(-c2cc3c(n2-c2ccccc2)CCCC3)ccc1O`: the inhibition in vivo at 200 mg/kg in data set [2] was determined as 25.8%.

`CCCCn1c(-c2ccc(O)c(C(=O)O)c2)cc2c1CCCC2`: the inhibition in vivo at 200 mg/kg in data set [2] amounted to 41%.

For `COC(=O)c1cc(-c2cc3c(o2)CCCC3)ccc1O`, in data set [1], the Activity result is on record as “Toxic”. Also, the inhibition in vivo at 200 mg/kg in data set [2] was 9.8%.

For the molecule `O=C(O)c1cc(-c2cc3c(o2)CCCC3)ccc1O`, the inhibition in vivo at 200 mg/kg in data set [2] turned out to be 21.5%.

Take `O=C(O)c1cc(-n2c(-c3ccccc3)cc3c2CCCC3)ccc1O`: the inhibition in vivo at 200 mg/kg in data set [2] was 64%.

On to `CC(=O)Oc1ccccc1C(=O)O` [ASPIRIN], for which the inhibition in vivo at 200 mg/kg in data set [2] is 65.3%.

For `O=C(O)c1cc(-n2c(-c3ccccc3)cc3c2CCc2ccccc2-3)ccc1O` [FENDOSAL], in data set [2], the inhibition in vivo at 200 mg/kg worked out at 64.2%.
